Active and inactive are the calls of the source. The calls are words filed in the database; no cut-off is given here.
What was measured:
[1] = Oral bioavailability in dog at 5 mg/kg; type: ADME, organism-based, Canis lupus familiaris; settings: in vivo
Cynomolgus monkey [2] = assay: Plasma concentration in cynomolgus monkey at 30 mg/kg, po; type: ADME, organism-based, Macaca fascicularis; parameters: dose 30 mg/kg, route oral; settings: in vivo
How it was run: (§1)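 Male cynomolgus monkeys, at least four per group, given a single nasal-gastric dose in 1% Tween 80, 47.5% Ora-Plus, 51.5% water. Plasma collected 2 h post-dose and snap-frozen.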

Cynomolgus monkey [3] = assay: Inhibition of 11beta-HSD1 in mesenteric fat of cynomolgus monkey assessed as conversion of [3H]cortisone to [3H]cortisol at 3 mg/kg, po after 2 hrs; type: functional, organism-based; parameters: dose 3 mg/kg; settings: Macaca fascicularis
How it was run: (§2)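 Male cynomolgus monkeys, at least four per group, given a single nasal-gastric dose in 1% Tween 80/47.5% Ora-Plus/51.5% water. Plasma and mesenteric fat taken 2 h post-dose and snap-frozen. About 50 mg fat pieces, in triplicate, incubated 1 h at 37 °C in KRP buffer pH 7.4 containing 3H-cortisone. 3H-cortisol in the medium quantified by SPA with anti-cortisol antibody beads.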

[4] = Clearance in monkey at 2 mg/kg, iv and 10 mg/kg, po; type: ADME, organism-based, Macaca mulatta; settings: rhesus monkey, in vivo
Cytochrome P450 3A4 [5] = target: T1, Cytochrome P450 3A4 (Homo sapiens, UniProt P08684); assay: Induction of CYP3A4 activity in cryopreserved human hepatocytes from male DJV donars with no adverse medical history or substance or alcohol abuse at 20 uM relative to 20 uM rifampin
T1 sequence (P08684 whole entry): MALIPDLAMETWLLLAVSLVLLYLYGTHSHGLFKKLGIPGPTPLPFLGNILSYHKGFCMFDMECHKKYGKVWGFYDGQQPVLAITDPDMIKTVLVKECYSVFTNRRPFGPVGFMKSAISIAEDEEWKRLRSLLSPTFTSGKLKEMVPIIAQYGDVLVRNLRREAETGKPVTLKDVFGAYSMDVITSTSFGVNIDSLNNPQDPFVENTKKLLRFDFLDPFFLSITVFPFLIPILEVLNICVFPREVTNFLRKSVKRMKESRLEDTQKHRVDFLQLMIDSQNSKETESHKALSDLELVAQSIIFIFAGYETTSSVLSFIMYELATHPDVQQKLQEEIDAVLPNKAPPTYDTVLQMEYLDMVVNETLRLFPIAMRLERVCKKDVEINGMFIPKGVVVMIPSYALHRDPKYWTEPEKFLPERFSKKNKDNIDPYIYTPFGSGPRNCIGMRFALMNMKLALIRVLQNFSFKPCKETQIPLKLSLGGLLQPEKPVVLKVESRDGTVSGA

[6] = AUC (0 to infinity) in monkey at 10 mg/kg, po; type: ADME, organism-based, Macaca mulatta; parameters: time infinity, dose 10 mg/kg, route oral; settings: rhesus monkey, plasma
[7] = target: T2, 11-beta-hydroxysteroid dehydrogenase type 1 (Canis lupus familiaris, UniProt Q5XX84); assay: Inhibition of dog 11beta-HSD1 expressed in CHO cells assessed as conversion of cortisone to cortisol by ELISA; type: cell-based
T2 sequence (Q5XX84 whole entry): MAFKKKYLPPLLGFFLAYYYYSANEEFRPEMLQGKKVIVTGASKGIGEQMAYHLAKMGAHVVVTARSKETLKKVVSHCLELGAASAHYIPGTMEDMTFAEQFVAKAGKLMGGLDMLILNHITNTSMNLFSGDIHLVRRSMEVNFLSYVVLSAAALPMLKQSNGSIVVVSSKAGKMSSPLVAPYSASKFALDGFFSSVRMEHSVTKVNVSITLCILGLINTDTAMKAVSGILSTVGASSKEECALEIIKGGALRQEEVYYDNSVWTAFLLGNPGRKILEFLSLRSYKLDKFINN
How it was run: (§3)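 CHO cells stably overexpressing the species 11β-HSD1, 30000 per well, seeded 1 day before. Rinsed in HEPES glucose buffer pH 7.4 with 0.1% DMSO. Compound 0.1 nM–10 µM final, 60 min at 37 °C. Cortisone then added (100 nM final) at 37 °C: mouse 45 min, dog 1.5 h, rat and monkey 2 h. Cortisol measured by ELISA.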

[8] = Inhibition of monkey recombinant 11beta-HSD1 expressed in Escherichia coli using [3H]cortisone by scintillation proximity assay; parameters: species or system Macaca mulatta
Hepatocyte [9] = assay: Induction of CYP3A4 in cryopreserved human hepatocytes from female NPV donars with history of tobacco and substance usage assessed as mRNA expression at 20 uM relative to 20 uM rifampin; type: functional
[10] = target: T3, 11-beta-hydroxysteroid dehydrogenase 1 (Homo sapiens, UniProt P28845); assay: Inhibition of human recombinant 11beta-HSD1 expressed in Escherichia coli using [3H]cortisone by scintillation proximity assay
T3 sequence (P28845 whole entry): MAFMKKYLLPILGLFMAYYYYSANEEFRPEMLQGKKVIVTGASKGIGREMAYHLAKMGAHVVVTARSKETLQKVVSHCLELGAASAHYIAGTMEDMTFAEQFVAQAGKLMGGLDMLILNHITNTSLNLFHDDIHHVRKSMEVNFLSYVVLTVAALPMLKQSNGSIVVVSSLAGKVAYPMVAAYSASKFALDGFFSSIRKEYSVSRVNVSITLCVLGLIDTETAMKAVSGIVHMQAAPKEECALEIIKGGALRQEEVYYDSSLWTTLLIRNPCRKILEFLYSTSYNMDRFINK

[11] = Volume of distribution at steady state in mouse at 2 mg/kg, iv and 10 mg/kg, po; type: ADME, organism-based; settings: in vivo, read-out: Vdss
[12] = Half life in monkey at 2 mg/kg, iv; type: ADME, organism-based, Macaca mulatta; parameters: dose 2 mg/kg, route intravenous; settings: rhesus monkey, in vivo
Hepatocyte [13] = assay: Induction of CYP3A4 in cryopreserved human hepatocytes from male DJV donars with no adverse medical history or substance or alcohol abuse assessed as mRNA expression at 20 uM relative to 20 uM rifampin; type: functional
[14] = target: T3, 11-beta-hydroxysteroid dehydrogenase 1; assay: Inhibition of human 11beta-HSD1 expressed in CHO cells assessed as conversion of cortisone to cortisol by ELISA; type: cell-based
[15] = Half life in rat at 2 mg/kg, iv; type: ADME, organism-based; parameters: dose 2 mg/kg, route intravenous; settings: in vivo
[16] = Volume of distribution at steady state in dog at 2 mg/kg, iv and 5 mg/kg, po; type: ADME, organism-based, Canis lupus familiaris; settings: in vivo, read-out: Vdss
How it was run: (§4)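 Dog PK: intravenous 2 mg kg^-1 in 10% dimethylacetamide, 23% water, 67% PEG 400; oral 5 mg kg^-1 in 1% Tween 80, 47.5% OraPlus, 51.5% water.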

[17] = AUC (0 to infinity) in mouse at 10 mg/kg, po; type: ADME, organism-based; parameters: dose 10 mg/kg, route oral, time infinity; settings: plasma
[18] = Oral bioavailability in monkey at 10 mg/kg; type: ADME, organism-based, Macaca mulatta; settings: rhesus monkey, in vivo
Cynomolgus monkey [19] = assay: Inhibition of 11beta-HSD1 in mesenteric fat of cynomolgus monkey assessed as conversion of [3H]cortisone to [3H]cortisol at 30 mg/kg, po after 2 hrs; type: functional, organism-based; parameters: dose 30 mg/kg; settings: Macaca fascicularis; how it was run: as §2
[20] = target: T4, 11-beta-hydroxysteroid dehydrogenase 1 (Mus musculus, UniProt P50172); assay: Inhibition of mouse recombinant 11beta-HSD1 expressed in Escherichia coli using [3H]cortisone by scintillation proximity assay
T4 sequence (P50172 whole entry): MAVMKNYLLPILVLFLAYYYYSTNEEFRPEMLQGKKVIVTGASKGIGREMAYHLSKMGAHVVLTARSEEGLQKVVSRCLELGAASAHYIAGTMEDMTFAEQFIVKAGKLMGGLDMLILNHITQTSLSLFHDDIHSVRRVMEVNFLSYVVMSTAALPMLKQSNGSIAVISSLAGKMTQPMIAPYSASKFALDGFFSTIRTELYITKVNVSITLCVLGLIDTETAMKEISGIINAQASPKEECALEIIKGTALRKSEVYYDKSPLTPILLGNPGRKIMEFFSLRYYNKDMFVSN
How it was run: (§5)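 Purified enzyme expressed in E. coli, dog at 20 nM final and mouse at 5 nM. [3H]cortisone 100 nM, NADPH 200 µM, in 50 mM Tris-HCl, 1 mM EDTA, pH 7.2. 1 h at room temperature, then stopped with 18β-glycyrrhetinic acid. Anticortisol antibody and antimouse SPA beads added for 30 min; read by scintillation counting. Ki derived.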

Cytochrome P450 3A4 [21] = target: T1, Cytochrome P450 3A4; assay: Induction of CYP3A4 activity in cryopreserved human hepatocytes from female NPV donars with history of tobacco and substance usage at 20 uM relative to 20 uM rifampin
[22] = Clearance in rat at 2 mg/kg, iv and 5 mg/kg, po; type: ADME, organism-based; settings: in vivo
[23] = Fraction unbound in cynomolgus monkey plasma protein; type: ADME, cell-free, Macaca fascicularis
[24] = Oral bioavailability in rat at 5 mg/kg; type: ADME, organism-based; settings: in vivo
[25] = AUC (0 to infinity) in dog at 5 mg/kg, po; type: ADME, organism-based, Canis lupus familiaris; parameters: time infinity, dose 5 mg/kg, route oral; settings: plasma
[26] = target: T5, 11-beta-hydroxysteroid dehydrogenase 1 (Rattus norvegicus, UniProt P16232); assay: Inhibition of rat 11beta-HSD1 expressed in CHO cells assessed as conversion of cortisone to cortisol by ELISA; type: cell-based; how it was run: as §3
T5 sequence (P16232 whole entry): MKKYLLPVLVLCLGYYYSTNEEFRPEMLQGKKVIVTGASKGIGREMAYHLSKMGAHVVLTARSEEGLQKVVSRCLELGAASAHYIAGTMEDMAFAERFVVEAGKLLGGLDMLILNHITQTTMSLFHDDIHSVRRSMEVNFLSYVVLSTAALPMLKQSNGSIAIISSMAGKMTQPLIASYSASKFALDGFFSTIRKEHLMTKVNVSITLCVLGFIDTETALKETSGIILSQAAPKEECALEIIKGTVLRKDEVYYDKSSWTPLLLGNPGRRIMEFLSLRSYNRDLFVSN

[27] = Half life in dog at 2 mg/kg, iv; type: ADME, organism-based, Canis lupus familiaris; parameters: dose 2 mg/kg, route intravenous; settings: in vivo; how it was run: as §4
[28] = target: T4, 11-beta-hydroxysteroid dehydrogenase 1; assay: Inhibition of mouse 11beta-HSD1 expressed in CHO cells assessed as conversion of cortisone to cortisol by ELISA; type: cell-based; how it was run: as §3
[29] = target: T5, 11-beta-hydroxysteroid dehydrogenase 1; assay: Inhibition of rat recombinant 11beta-HSD1 expressed in Escherichia coli using [3H]cortisone by scintillation proximity assay
[30] = Clearance in mouse at 2 mg/kg, iv and 10 mg/kg, po; type: ADME, organism-based; settings: in vivo
[31] = target: T6, Nuclear receptor subfamily 1 group I member 2 (Homo sapiens, UniProt O75469); assay: Transactivation of human PXR transfected in HEK cells at 20 uM by luciferase reporter gene assay relative to 12.5 uM rifampin; type: cell-based; settings: hek293, 20 µM
T6 sequence (O75469 whole entry): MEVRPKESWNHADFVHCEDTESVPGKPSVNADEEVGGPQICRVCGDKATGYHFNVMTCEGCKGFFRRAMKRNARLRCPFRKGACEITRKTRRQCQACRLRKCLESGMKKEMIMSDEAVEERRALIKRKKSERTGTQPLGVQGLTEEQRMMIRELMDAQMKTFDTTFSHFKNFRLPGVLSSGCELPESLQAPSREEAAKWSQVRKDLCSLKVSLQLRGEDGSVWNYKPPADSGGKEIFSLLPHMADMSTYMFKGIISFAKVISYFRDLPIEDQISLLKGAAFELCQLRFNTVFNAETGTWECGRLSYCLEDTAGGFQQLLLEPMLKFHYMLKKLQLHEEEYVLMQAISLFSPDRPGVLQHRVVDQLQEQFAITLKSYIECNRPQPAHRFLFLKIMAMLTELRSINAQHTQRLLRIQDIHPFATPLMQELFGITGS
How it was run: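 HEK cells transfected with human PXR fused to a firefly luciferase reporter. Luciferase activity is expressed as percent of the 12.5 µM rifampin response. Run in triplicate; SEM reported.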

[32] = AUC (0 to infinity) in rat at 5 mg/kg, po; type: ADME, organism-based; parameters: time infinity, dose 5 mg/kg, route oral; settings: plasma
[33] = Volume of distribution at steady state in rat at 2 mg/kg, iv and 5 mg/kg, po; type: ADME, organism-based; settings: in vivo, read-out: Vdss
[34] = Volume of distribution at steady state in monkey at 2 mg/kg, iv and 10 mg/kg, po; type: ADME, organism-based, Macaca mulatta; settings: rhesus monkey, in vivo, read-out: Vdss
[35] = Oral bioavailability in mouse at 10 mg/kg; type: ADME, organism-based; settings: in vivo
[36] = Clearance in dog at 2 mg/kg, iv and 5 mg/kg, po; type: ADME, organism-based, Canis lupus familiaris; settings: in vivo; how it was run: as §4
[37] = target: T2, 11-beta-hydroxysteroid dehydrogenase type 1; assay: Inhibition of dog recombinant 11beta-HSD1 expressed in Escherichia coli using [3H]cortisone by scintillation proximity assay; how it was run: as §5
[38] = Half life in mouse at 2 mg/kg, iv; type: ADME, organism-based; parameters: dose 2 mg/kg, route intravenous; settings: in vivo
Cynomolgus monkey [39] = assay: Plasma concentration in cynomolgus monkey at 3 mg/kg, po; type: ADME, organism-based, Macaca fascicularis; parameters: dose 3 mg/kg, route oral; settings: in vivo; how it was run: as §1
[40] = Inhibition of monkey 11beta-HSD1 expressed in CHO cells assessed as conversion of cortisone to cortisol by ELISA; type: cell-based, Macaca mulatta; how it was run: as §3

SMILES: C[C@H](NC1=NC(=O)[C@](C)(C(C)(C)O)S1)c1ccc(F)cc1
- bioavailability [1]: 91%
- concentration (Cynomolgus monkey [2]): 26 µM
- Activity (Cynomolgus monkey [3]): Active
- clearance [4]: 20 mL/min/kg
- Activity (Cytochrome P450 3A4 [5]): 17%
- AUC(0-inf) [6]: 5700 ng·h/mL
- IC50 [7]: 45 nM
- Ki [8]: 48 nM
- Activity (Hepatocyte [9]): 13%
- Ki [10]: 35 nM
- Vd [11]: 1.4 L/kg
- half-life [12]: 2.2 h
- Activity (Hepatocyte [13]): 45%
- IC50 [14]: 34 nM
- half-life [15]: 5.6 h
- Vd [16]: 0.88 L/kg
- AUC(0-inf) [17]: 6500 ng·h/mL
- bioavailability [18]: 65%
- Activity (Cynomolgus monkey [19]): Active
- Ki [20]: 100 nM
- Activity (Cytochrome P450 3A4 [21]): 10%
- clearance [22]: 5.17 mL/min/kg
- fraction unbound [23]: 0.108
- bioavailability [24]: 56%
- AUC(0-inf) [25]: 54000 ng·h/mL
- IC50 [26]: 340 nM
- half-life [27]: 7.3 h
- IC50 [28]: 140 nM
- Ki [29]: 300 nM
- clearance [30]: 26.7 mL/min/kg
- Activity [31]: 6%
- AUC(0-inf) [32]: 9200 ng·h/mL
- Vd [33]: 2.5 L/kg
- Vd [34]: 1.9 L/kg
- bioavailability [35]: 100%
- clearance [36]: 1.42 mL/min/kg
- Ki [37]: 12 nM
- half-life [38]: 3.3 h
- concentration (Cynomolgus monkey [39]): 4.9 µM
- IC50 [40]: 42 nM

Reference: ChEMBL document CHEMBL1151735, “Further studies with the 2-amino-1,3-thiazol-4(5H)-one class of 11beta-hydroxysteroid dehydrogenase type 1 inhibitors: reducing pregnane X receptor activity and exploring activity in a monkey pharmacodynamic model” (J Med Chem, 2008)
